Legend:
[1] = tested on: COLO 205; experiment: Growth inhibition of human COLO205 cells assessed as cell growth at 10^-5 M incubated for 48 hrs by sulforhodamine B assay relative to control; assay type: functional; settings: COLO 205, 48 h, read-out: Activity
[2] = tested on: SF-295; experiment: Growth inhibition of human SF295 cells assessed as cell growth at 10^-6 M incubated for 48 hrs by sulforhodamine B assay relative to control; assay type: functional; settings: SF-295, 48 h, read-out: Activity
[3] = tested on: SK-OV-3; experiment: Growth inhibition of human SKOV3 cells assessed as cell growth at 10^-7 M incubated for 48 hrs by sulforhodamine B assay relative to control; assay type: functional; settings: SK-OV-3, 48 h, read-out: Activity
[4] = tested on: ACHN; experiment: Growth inhibition of human ACHN cells assessed as cell growth at 10^-7 M incubated for 48 hrs by sulforhodamine B assay relative to control; assay type: functional; settings: read-out: Activity
[5] = tested on: HeLa; experiment: Antiproliferative activity against human HeLa cells after 72 hrs by Coulter counter method; assay type: functional, cell-based
Method in brief: (§1)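 Cell count assay in 96-well microtiter plates; (5–7.5) × 10⁴ tumor cells per well plus test compound. Cells proliferated at 37 °C in humidified CO₂-controlled atmosphere, 48 h for murine leukemia L1210, 72 h for human lymphocytic CEM and cervix carcinoma HeLa. Counted by Coulter counter; IC₅₀ is the concentration that inhibits proliferation by 50%.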

[6] = tested on: NCI-H23; experiment: Growth inhibition of human NCI-H23 cells assessed as cell growth at 10^-7 M incubated for 48 hrs by sulforhodamine B assay relative to control; assay type: functional; settings: NCI-H23, 48 h, read-out: Activity
[7] = tested on: SK-MEL-28; experiment: Growth inhibition of human SK-MEL-28 cells assessed as cell growth at 10^-6 M incubated for 48 hrs by sulforhodamine B assay relative to control; assay type: functional; settings: SK-MEL-28, 48 h, read-out: Activity
[8] = tested on: UACC-257; experiment: Growth inhibition of human UACC257 cells assessed as cell growth at 10^-7 M incubated for 48 hrs by sulforhodamine B assay relative to control; assay type: functional; settings: UACC-257, 48 h, read-out: Activity
[9] = tested on: SK-MEL-5; experiment: Growth inhibition of human SK-MEL-5 cells assessed as cell growth at 10^-6 M incubated for 48 hrs by sulforhodamine B assay relative to control; assay type: functional; settings: SK-MEL-5, 48 h, read-out: Activity
[10] = tested on: HCC 2998; experiment: Growth inhibition of human HCC2998 cells assessed as cell growth at 10^-6 M incubated for 48 hrs by sulforhodamine B assay relative to control; assay type: functional; settings: HCC 2998, 48 h, read-out: Activity
[11] = tested on: KM12; experiment: Cytotoxicity against human KM12 cells after 48 hrs by SRB assay; assay type: functional; settings: KM12, 48 h
[12] = tested on: Hs-578T; experiment: Growth inhibition of human Hs 578T cells assessed as cell growth at 10^-7 M incubated for 48 hrs by sulforhodamine B assay relative to control; assay type: functional; settings: read-out: Activity
[13] = tested on: NCI/ADR-RES; experiment: Growth inhibition of human NCI/ADR-RES cells assessed as cell growth at 10^-4 M incubated for 48 hrs by sulforhodamine B assay relative to control; assay type: functional; settings: read-out: Activity
[14] = tested on: CCRF-CEM; experiment: Growth inhibition of human CCRF-CEM cells assessed as cell growth at 10^-6 M incubated for 48 hrs by sulforhodamine B assay relative to control; assay type: functional; settings: read-out: Activity
[15] = tested on: MOLT-4; experiment: Cytotoxicity against human MOLT4 cells after 48 hrs by SRB assay; assay type: functional; settings: MOLT-4, 48 h
[16] = tested on: NCI/ADR-RES; experiment: Cytotoxicity against human NCI-ADR-RES cells after 48 hrs by SRB assay; assay type: functional
[17] = tested on: SN12C; experiment: Growth inhibition of human SN12C cells assessed as cell growth at 10^-5 M incubated for 48 hrs by sulforhodamine B assay relative to control; assay type: functional; settings: read-out: Activity
[18] = tested on: A549; experiment: Cytotoxicity against human A549 cells after 48 hrs by SRB assay; assay type: functional; settings: A549, 48 h
[19] = tested on: NCI-H23; experiment: Growth inhibition of human NCI-H23 cells assessed as cell growth at 10^-8 M incubated for 48 hrs by sulforhodamine B assay relative to control; assay type: functional; settings: NCI-H23, 48 h, read-out: Activity
[20] = tested on: NCI-H23; experiment: Growth inhibition of human NCI-H23 cells assessed as cell growth at 10^-5 M incubated for 48 hrs by sulforhodamine B assay relative to control; assay type: functional; settings: NCI-H23, 48 h, read-out: Activity
[21] = tested on: CCRF-CEM; experiment: Antiproliferative activity against human CEM cells after 72 hrs by Coulter counter method; assay type: functional, cell-based; method in brief: as §1
[22] = tested on: M14; experiment: Growth inhibition of human M14 cells assessed as cell growth at 10^-6 M incubated for 48 hrs by sulforhodamine B assay relative to control; assay type: functional; settings: M14, 48 h, read-out: Activity
[23] = tested on: CCRF-CEM; experiment: Growth inhibition of human CCRF-CEM cells assessed as cell growth at 10^-5 M incubated for 48 hrs by sulforhodamine B assay relative to control; assay type: functional; settings: read-out: Activity
[24] = tested on: U-251; experiment: Growth inhibition of human U251 cells assessed as cell growth at 10^-8 M incubated for 48 hrs by sulforhodamine B assay relative to control; assay type: functional; settings: U-251, 48 h, read-out: Activity
[25] = tested on: SF-268; experiment: Cytotoxicity against human SF268 cells after 48 hrs by SRB assay; assay type: functional; settings: SF-268, 48 h
[26] = tested on: SW-620; experiment: Growth inhibition of human SW620 cells assessed as cell growth at 10^-8 M incubated for 48 hrs by sulforhodamine B assay relative to control; assay type: functional; settings: SW-620, 48 h, read-out: Activity
[27] = tested on: NCI-H226; experiment: Growth inhibition of human NCI-H226 cells assessed as cell growth at 10^-6 M incubated for 48 hrs by sulforhodamine B assay relative to control; assay type: functional; settings: NCI-H226, 48 h, read-out: Activity
[28] = tested on: SK-MEL-28; experiment: Growth inhibition of human SK-MEL-28 cells assessed as cell growth at 10^-5 M incubated for 48 hrs by sulforhodamine B assay relative to control; assay type: functional; settings: SK-MEL-28, 48 h, read-out: Activity
[29] = tested on: MOLT-4; experiment: Growth inhibition of human MOLT4 cells assessed as cell growth at 10^-6 M incubated for 48 hrs by sulforhodamine B assay relative to control; assay type: functional; settings: MOLT-4, 48 h, read-out: Activity
[30] = tested on: BT-549; experiment: Growth inhibition of human BT549 cells assessed as cell growth at 10^-6 M incubated for 48 hrs by sulforhodamine B assay relative to control; assay type: functional; settings: BT-549, 48 h, read-out: Activity
[31] = tested on: KM12; experiment: Growth inhibition of human KM12 cells assessed as cell growth at 10^-6 M incubated for 48 hrs by sulforhodamine B assay relative to control; assay type: functional; settings: KM12, 48 h, read-out: Activity
[32] = tested on: RXF 393; experiment: Cytotoxicity against human RXF393 cells after 48 hrs by SRB assay; assay type: functional; settings: RXF 393, 48 h
[33] = read-out: LC50 (the source's name)
[34] = read-out: pLC50 (the source's name) (converted)

C#C[C@@]1(O)[C@@H](CO)O[C@@H](n2cc(F)c3c(N)ncnc32)[C@@H]1O
growth at 10 µM [1]: -52%
growth at 1 µM [2]: 40%
growth at 0.1 µM [3]: 81%
growth at 0.1 µM [4]: 75%
IC50 [5]: 0.15 µM
growth at 0.1 µM [6]: 91%
growth at 1 µM [7]: 72%
growth at 0.1 µM [8]: 85%
growth at 1 µM [9]: 13%
growth at 1 µM [10]: 37%
CC50 [11, 33]: > 100 µM
TGI ([11]; read-out: TGI): 24.9 µM
GI50 ([11]; read-out: pGI50 (converted)): 0.501 µM
TGI ([11]; read-out: pTGI (converted)): 25.1 µM
growth at 0.1 µM [12]: 106%
growth at 100 µM [13]: -6%
growth at 1 µM [14]: 23%
TGI ([15]; read-out: TGI): > 100 µM
GI50 ([15]; read-out: pGI50 (converted)): 0.302 µM
CC50 [15, 34]: > 100 µM
TGI ([15]; read-out: pTGI (converted)): > 100 µM
TGI ([16]; read-out: TGI): 11.3 µM
GI50 ([16]; read-out: pGI50 (converted)): 0.309 µM
CC50 [16, 34]: > 100 µM
TGI ([16]; read-out: pTGI (converted)): 11.2 µM
growth at 10 µM [17]: -8%
TGI ([18]; read-out: TGI): 2.64 µM
GI50 ([18]; read-out: pGI50 (converted)): 0.38 µM
CC50 [18, 34]: > 100 µM
TGI ([18]; read-out: pTGI (converted)): 2.63 µM
growth at 0.01 µM [19]: 97%
growth at 10 µM [20]: -4%
IC50 [21]: 0.16 µM
growth at 1 µM [22]: 29%
growth at 10 µM [23]: 5%
growth at 0.01 µM [24]: 97%
CC50 [25, 33]: > 100 µM
TGI ([25]; read-out: TGI): 78.3 µM
GI50 ([25]; read-out: pGI50 (converted)): 0.759 µM
TGI ([25]; read-out: pTGI (converted)): 77.6 µM
growth at 0.01 µM [26]: 97%
growth at 1 µM [27]: 32%
growth at 10 µM [28]: 37%
growth at 1 µM [29]: 11%
growth at 1 µM [30]: 45%
growth at 1 µM [31]: 35%
CC50 [32, 33]: > 100 µM
TGI ([32]; read-out: TGI): 2.99 µM
GI50 ([32]; read-out: pGI50 (converted)): 0.724 µM
TGI ([32]; read-out: pTGI (converted)): 3.02 µM

— ChEMBL document CHEMBL4270599, “Synthesis of a 3'-C-ethynyl-β-d-ribofuranose purine nucleoside library: Discovery of C7-deazapurine analogs as potent antiproliferative nucleosides” (Eur J Med Chem, 2018)
